HCT116 bCat-KO – beta-catenin-lacking colon tumor cell growth suppression; HCT116 beta-catenin knockout viability, CellTiter-Glo, 60 h; hits give low values; viability, % at 10 µM; 1.5% of 140,000 active; AID 818;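 active = viability at or under a set limit, the compound median less 4 SD, cut at about 6% in these data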;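 also: 0% = Hyamine 1622 control at 20 µM and 100% = untreated cell control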
HUVEC prolif 384 – human endothelial cell proliferation inhibition; HUVEC proliferation, CellTiter-Glo luminescence, 72 h; hits give low values; AID 648; viability, % at 10 µM (by protocol); 1.1% of 86,000 active;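 active = viability at or below 30%; inactive = viability above 30%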;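 also: 100% = median luminescence of DMSO-only cell control wells on each plate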
H69AR inhibit – blocks growth of human H69AR lung tumor cells | 6% of 85,000 active | viability, % at 10 µM | AID 598 | H69AR lung tumor viability, ATP luminescence, 72 h; hits give low values;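 active = viability at or below 40%; inactive = viability above 40%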;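 also: multidrug resistant small cell line overexpressing MRP-1 efflux transporter; 100% = mean luminescence of untreated control wells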
HCT116 PTEN-null – growth suppressors of cells with PTEN tumor suppressor deletion; 1.2% of 140,000 active; HCT116 PTEN-null viability, CellTiter-Glo, 60 h; hits give low values; viability, % at 10 µM;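 active = viability at or below a set limit, 4 SD under the median of all tested compounds, cut at about 3.7% in these data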;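 also: PTEN knockout HCT116 line with beta catenin targeted HCT116 as companion control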
Fibroblast inh – blocks proliferation of human lung fibroblasts; viability, % at 10 µM; 1.1% of 85,000 active; LL 47 human lung fibroblast viability, ATP luminescence; hits give low values;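 active = viability at or below 50% in the single dose screen; inactive = viability above 50%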;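 also: compound exposure lasted 72 h before the ATP readout; 100% = median luminescence of untreated cell-only wells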
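Test system: LL 47 human lung fibroblasts / Quantity: 1,150 cells in each well / Medium: IMEM growth medium with 15% fetal bovine serum / Incubation: 72 h compound exposure at 37 °C after overnight plating / Detection: CellTiter-Glo luminescence measuring cellular ATP / Read-out: % viability versus median cells-only luminescence / Benchmarks: cell-only wells, no compound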
Starred values were filed as active, the others as inactive; x = no result given. The full list was thinned out, with hits kept by preference.

SMILES | HCT116 bCat-KO | HUVEC prolif 384 | H69AR inhibit | HCT116 PTEN-null | Fibroblast inh
COCCn1nnnc1C(c1cc2cc(OC)ccc2[nH]c1=O)N1CCC(Cc2ccccc2)CC1 (stereo not drawn) | 3.0* | 96.1 | 3.8* | 2.7* | 105.7
O=C(Nc1cccc(-c2nc3ccccc3[nH]2)c1)c1cccc(NC(=O)c2ccco2)c1 | 10.3 | 1.9* | 1.2* | 55.2 | 13.3*
CCN(CC)CCNC(=O)Cc1nn(CC)c(=O)c2ccccc12 | 109.7 | 113.2 | 108.4 | 104.8 | 96.8
CC(C)SC1=NC(C)(C)C=C(/C=C/c2ccc(Cl)cc2Cl)N1 | 18.6 | 26.4* | 33.6* | 21.7 | 82.2
O=C(NC(Nc1ccc(F)cc1)(C(F)(F)F)C(F)(F)F)c1cccnc1 | 85.8 | x | x | 87.7 | x
COc1cc(-c2nnc3sc(-c4ccco4)nn23)cc(OC)c1OC | 43.7 | 77.3 | 18.0* | 41.2 | 85.6
CCCc1nc2oc3c(NCCN(C)C)ncnc3c2c2c1CCCC2 | 2.0* | 39.3 | 8.9* | 1.8* | 4.3*
Cc1cc(-c2nn3c(-c4ccccc4)nnc3s2)c2ccccc2n1 | 67.1 | 77.0 | 77.2 | 57.8 | 99.2
N#C/C(=C\c1ccccc1C(F)(F)F)C(=O)Nc1ccccc1 | 76.8 | x | x | 75.0 | x
Cc1[nH]n2c(=O)cc(C(C)(C)C)nc2c1-c1ccccc1 | 12.9 | 50.0 | 35.8* | 16.8 | 68.7
O=c1[nH]c2ccccc2c2nc3ccccn3c12 | 72.0 | 88.6 | 35.2* | 72.1 | 90.4
CS(=O)(=O)c1ccc2nc(NC(=O)CCC(=O)c3cccs3)sc2c1 | 79.2 | 96.4 | 39.6* | 81.3 | 99.8
COc1ccc2cc3cc(C(=O)NCc4ccco4)oc3nc2c1 | 90.9 | 74.3 | 92.8 | 85.3 | 107.2
COc1ccnc(Oc2ccc(F)cc2)c1C(=O)N/C=N/OCc1ccc(F)cc1 | 91.3 | x | x | 77.6 | x
CCOC(=O)C1CCN(C(=O)Cc2cccs2)CC1 | 105.2 | 95.8 | 100.9 | 105.7 | 109.8
CC1CCc2nc(NC(=O)CSc3nc4ccccc4o3)sc2C1 (stereo not drawn) | 86.1 | 62.9 | 30.6* | 84.2 | 88.2
Cc1ccc(O)c(-c2cc(C(=O)Nc3ccc(S(=O)(=O)N4CC(C)OC(C)C4)cc3)[nH]n2)c1 (stereo not drawn) | 33.3 | 77.0 | 17.3* | 25.7 | 89.2
COc1cccc(OC)c1C(=O)N1CCN(c2c(Cc3ccccc3)c(C)nc3ncnn23)CC1 | 101.6 | 105.9 | 88.5 | 89.7 | 101.7
CN(c1cccc(NC(=O)c2ccc(Cl)c(S(=O)(=O)Nc3ccccc3)c2)c1)S(C)(=O)=O | 87.1 | x | x | 86.9 | x
O=c1[nH]c(=O)n([C@H]2C[C@H](O)[C@@H](CO)O2)cc1F | 45.0 | 62.0 | 14.7* | 36.5 | 79.9
Cc1ccc(S(=O)(=O)Cc2ccc(C(=O)N3CCN(c4cc(C)ccc4C)CC3)o2)cc1 | 34.2 | 62.5 | 17.2* | 33.0 | 72.8
COc1ccc2oc(=O)c(-c3nnc(NCc4ccco4)s3)cc2c1 | 4.2* | 19.9* | 2.6* | 3.8* | 94.7
CCC(C)NC(=O)C1CCCCN1S(=O)(=O)c1ccc(F)cc1 (stereo not drawn) | 102.2 | 93.5 | 54.6 | 98.8 | 100.4
O=C(COC(=O)CNC(=O)C1CCCCC1)Nc1ccc2ccccc2c1 | 91.2 | 91.8 | 101.0 | 99.4 | 95.6
O=C(CSc1ncc(C(F)(F)F)cc1Cl)N1CCN(S(=O)(=O)c2ccc3ccccc3c2)CC1 | 73.1 | x | x | 65.8 | x
SMILES | HCT116 bCat-KO | HUVEC prolif 384 | H69AR inhibit | HCT116 PTEN-null | Fibroblast inh
CCOc1ccc(C(=O)Nc2cc(-c3nc4ccccc4[nH]3)ccc2Cl)cc1[N+](=O)[O-] | 1.2* | x | x | 1.2* | x
Cc1cccc(-n2c(C)cc(/C=N/NC(=O)c3ccc(CN4CCOCC4)cc3)c2C)c1 | 46.0 | x | x | 49.6 | x
O=C(CCN1CCC(c2ccccc2)C1)c1ccccc1 (stereo not drawn) | 87.0 | x | x | 96.0 | x
CCc1nc(Sc2nnnn2-c2ccccc2)c2c3c(sc2n1)CCCC3 | 4.9* | x | x | 3.1* | x
CN1CCN(C2=C(Cl)C(=O)N(c3ccc(Cl)c(Cl)c3)C2=O)CC1 | 81.3 | 88.3 | 8.5* | 86.1 | 94.2
Cn1nc([N+](=O)[O-])nc1Sc1nnc(-c2ccccc2)o1 | 3.4* | 62.3 | 2.6* | 2.6* | 66.6
CC(C)Cn1c(C(C)C)nc([N+](=O)[O-])c1S(=O)(=O)c1ccc(F)cc1 | 2.1* | x | x | 2.4* | x
O=c1c(Cl)c(NCc2ccc(F)cc2)cnn1C12CC3CC(CC(C3)C1)C2 | 89.9 | x | x | 80.2 | x
COc1c(C)cc(Br)cc1C(=O)O | 85.4 | 102.6 | 102.7 | 90.0 | 103.8
CC1(C)CC(CC(=O)Nc2ccc([N+](=O)[O-])cc2)C(=O)O1 (stereo not drawn) | 92.6 | x | x | 101.5 | x
COC(=O)c1c(NC(=O)CC2SC(N)=NC2=O)sc2c1CCCC2 (stereo not drawn) | 82.4 | x | x | 73.1 | x
Cc1ccc(Cn2ccc(NC(=O)c3cc4nc(-c5ccco5)cc(C(F)(F)F)n4n3)n2)cc1 | 61.4 | 68.4 | 35.1* | 53.7 | 66.9
CCOC(=O)c1c(NC(=S)NC(=O)c2cnn(CC)c2)sc2c1CCC(C)C2 (stereo not drawn) | 64.7 | x | x | 80.9 | x
Oc1c(Cl)cc(Cl)cc1C(C#Cc1ccccc1)N1CCOCC1 (stereo not drawn) | 10.9 | x | x | 8.9 | x
CC(=O)c1cccc2c(O)c(C3=Nc4ccccc4C3=O)[nH]c12 | 38.2 | 36.0 | 1.5* | 35.5 | 61.2
CCCC12CN3CC(C)(CN(C1)C3c1ccc3c(c1)OCO3)C2=O (stereo not drawn) | 96.0 | 100.6 | 84.3 | 90.8 | 100.4
Cc1nn(-c2ccccc2)c(Cl)c1C1C(C#N)=C(N)OC2=C1C(=O)CC(C)(C)C2 (stereo not drawn) | 73.9 | 55.5 | 8.8* | 74.5 | 71.1
O=C(CSc1nc(C2CCCCC2)n(-c2ccccc2)n1)NCCN1C(=O)CSC1=O | 97.6 | 100.2 | 86.8 | 84.4 | 103.0
COc1ccc(Cn2c(C)c(C)c(C#N)c2NC(=O)Nc2ccc(Cl)cc2)cc1 | 97.1 | 63.1 | 35.0* | 99.5 | 74.1
Cc1sc2ncnc(NCC(c3ccco3)N3CCCC3)c2c1C (stereo not drawn) | 31.5 | 74.6 | 35.9* | 41.1 | 89.0
Cc1cc(SCC(=O)N/N=C/c2ccc(O)cc2O)c(C)cc1Br | 8.7 | 35.1 | 26.2* | 8.6 | 36.6*
O=C(Nc1ccc(C(O)(C(F)(F)F)C(F)(F)F)cc1)c1ccc(Cl)c([N+](=O)[O-])c1 | 1.6* | x | x | 1.8* | x
Cn1c(C(=O)Nc2ccc3c(c2)OCCO3)cc2c(=O)n(C)c3ccccc3c21 | 65.9 | 50.2 | 20.6* | 57.8 | 103.5
COc1ccccc1OCCN1CSC(=S)N(C)C1 | 4.0* | x | x | 4.7 | x
c1ccc(/N=C2\N=C(Nc3ccccn3)c3ccccc32)nc1 | x | 2.4* | 1.0* | x | 53.5
Clc1ccc(-c2nc3ccncc3[nH]2)cc1 | 93.9 | x | x | 105.0 | x
Cc1nn(C)cc1/C=C/C(=O)c1cccs1 | 66.5 | 102.3 | 38.9* | 67.4 | 103.3

High-throughput results from PubChem BioAssay.
